Legend:
[1] = Inhibition of platelet aggregation induced by AA (100 uM); type: functional
Outline: (§1)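 Platelets were preincubated with test compound at 37 °C for 1 min. Values are mean ± SE from three to six separations. Aspirin served as positive control.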

[2] = Inhibition of platelet aggregation induced by Collagen (10 uM); type: functional; settings: in the assay text read “10 ug/mL” for “10 uM”; outline: as §1
[3] = Inhibition of platelet aggregation induced by PAF (2 ng/mL); type: functional; outline: as §1
[4] = Inhibition of platelet aggregation induced by thrombin (0.1 unit/ml); type: functional; outline: as §1
[5] = inhibition of platelet aggregation induced by PAF (2 ng/mL); type: functional; outline: as §1
[6] = molecular target: cGMP-specific 3',5'-cyclic phosphodiesterase (Homo sapiens, UniProt O76074); assay: Inhibition of PDE5 from platelets
Outline: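 PDE activity fraction incubated with [3H]cGMP as substrate and a range of test-compound concentrations at 37 °C for 10 min. IBMX served as positive control.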

[7] = molecular target: T1, Soluble guanylate cyclase (Homo sapiens) (UniProt Q02153+O75343+P33402+Q02108); assay: sGC activation was determined in the presence of [alpha-32P]GTP at a concentration of 82 uM; type: protein-complex assay
Outline: (§2)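 Soluble guanylate cyclase source was the supernatant fraction of platelet homogenate. It was incubated with [α-32P]GTP and 82 μM test compound at 37 °C for 10 min. Activity was expressed as pmol cGMP/min/mg protein.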

[8] = molecular target: T1, Soluble guanylate cyclase (Homo sapiens); assay: […] was determined in the presence of [alpha-32P]GTP at a concentration of 82 uM; type: protein-complex assay; outline: as §2
[9] = Inhibition of platelet aggregation induced by Collagen (10 ug/mL)

| SMILES | IC50 [1] [µM] | IC50 [2] [µM] | IC50 [3] [µM] | IC50 [4] [µM] | IC50 [5] [µM] | IC50 [6] [µM] | Activity (pM of cGMP (min)-1 (mg of protein)-1) [7] | Activity (pM of cGMP (min)-1 (mg of protein)-1) [8] | IC50 [9] [µM] |
| --- | --- | --- | --- | --- | --- | --- | --- | --- | --- |
| CC(=O)Oc1ccccc1C(=O)O [ASPIRIN] | 20 | > 270 | > 270 | > 270 |  |  |  |  |  |
| CCOC(=O)c1cccc(-c2nn(Cc3ccccc3)c3ccccc23)c1 | 125 | 144 |  | > 270 | > 270 |  |  |  |  |
| COCc1ccc(-c2nn(Cc3ccccc3)c3ccccc23)o1 | 8.2 | 6.6 | 25.5 | 143 |  | 13.8 | 32 |  |  |
| COCc1ccc(-c2nn(Cc3ccccc3)c3cc4c(cc23)OCO4)o1 | 102 | 113 |  | > 270 | 196 |  |  |  |  |
| OCc1ccc(-c2nn(Cc3ccccc3)c3cc(F)ccc23)o1 | 21.7 | 25.2 | 53.4 | 217 |  | 14 | 37.2 |  |  |
| Cc1ccc(-c2nn(Cc3ccccc3)c3ccccc23)o1 | 47.3 | 27.5 |  | 39.4 | 39.6 | 22.3 |  | 30.9 |  |
| OCc1ccc(-c2nn(Cc3ccccc3)c3cc4c(cc23)OCO4)o1 | 96.6 |  | 164 | 239 |  |  |  |  | 105 |
| O=C(O)c1ccc(-c2nn(-c3ccccc3)c3ccccc23)o1 | > 270 | > 270 |  | > 270 | > 270 |  |  |  |  |
| CCOC(=O)c1ccc(-c2nn(Cc3ccccc3)c3ccccc23)cc1 | 184 | 212 | 164 | 29.3 |  |  |  |  |  |
| COCc1ccc(-c2nn(Cc3ccccc3)c3cc(OC)ccc23)o1 | 108 | 115 |  | 256 | 177 |  |  |  |  |
| COC(=O)c1ccc(-c2nn(Cc3ccccc3)c3cc4c(cc23)OCO4)o1 | 136 | 168 |  | 260 | 254 |  |  |  |  |
| COc1ccc2c(-c3ccc(CO)o3)nn(Cc3ccccc3)c2c1 | 49.7 | 46.7 | 89.2 | 168 |  |  | 39.9 |  |  |
| Cc1ccc2c(-c3ccc(C(=O)O)o3)nn(Cc3ccccc3)c2c1 | 150 | 182 |  | > 270 | > 270 |  |  |  |  |
| COC(=O)c1ccc(-c2nn(-c3ccccc3)c3ccccc23)o1 | 10.6 | 18.2 | > 270 | > 270 |  |  |  |  |  |
| O=C(O)c1ccc(-c2nn(Cc3ccccc3)c3ccccc23)cc1 | 130 | 156 |  | > 270 | 179 |  |  |  |  |
| OCc1ccc(-c2nn(Cc3ccccc3)c3ccccc23)o1 | 54.3 | 53.8 | 87.3 | 173 |  | 31.9 | 44.6 |  |  |
| OCc1ccc(-c2nn(Cc3ccccc3)c3ccccc23)cc1 | 101 | 123 |  | 193 | 143 |  |  |  |  |
